Measurements collected from several papers.
Protocols differ between the studies behind these lines.
LRRK2 G2019S: Leucine-rich repeat serine/threonine-protein kinase 2 (LRRK2, Homo sapiens, UniProt Q5S007, G2019S)
LRRK2: Leucine-rich repeat serine/threonine-protein kinase 2 (LRRK2, Homo sapiens, UniProt Q5S007)

Cc1nc(C2CCN(C(=O)c3ccc(OC(F)(F)F)cc3N)CC2)c2ncc(N3CCN(C)CC3)cc2n1 — remaining binding (LRRK2 G2019S; cell-free assay; competition with immobilised ligand; 1 µM): 100%
O=C(c1ccc(Nc2nccc(-c3cc4ccccc4s3)n2)cc1)N1CCC(N2CCCC2)CC1 — remaining binding (LRRK2; binding; competition with immobilised ligand; 1 µM): 40%
N[C@H]1CCN(c2nccc(-c3cnn4ncccc34)n2)C1 — remaining binding (LRRK2 G2019S; binding; 1 µM): 89%
Cc1cnc(Nc2ccc(C(=O)N3CCC(N4CCCC4)CC3)cc2)nc1-c1cc2ccccc2s1 — remaining binding (LRRK2; binding; competition with immobilised ligand; 1 µM): 8.3%
CC1CCCN1c1nccc(-c2cnn3ncccc23)n1 (centres unmarked) — remaining binding (LRRK2 G2019S; binding; 1 µM): 100%
O=C(N[C@H]1CCCCC/C=C\C2C[C@@]2(C(=O)O)NC(=O)[C@@H]2C[C@@H](Oc3ccncc3)CN2C1=O)OC1CCCC1 (some centres unmarked) — remaining binding (LRRK2 G2019S; binding; competition with immobilised ligand; 1 µM): 86%
COc1ncc2cc3ccccc3nc2c1C#N — remaining binding (LRRK2 G2019S; cell-free assay; competition with immobilised ligand; 5 µM): 100%
Cn1cc(Cl)c2c(Oc3c(F)cc(Nc4cc(Cl)nc(N)n4)cc3F)ccnc21 — remaining binding (LRRK2; cell-free assay; competition with immobilised ligand; 0.1 µM): 75%
CCN1CCN(Cc2ccc(C(=O)Nc3ccc(C)c(Oc4ccc5c(c4)CC(=O)N5)c3)cc2C(F)(F)F)CC1 — remaining binding (LRRK2; binding; competition with immobilised ligand; 1 µM): 100%
F[C@@H]1CCN(c2nccc(-c3cnn4ncccc34)n2)C1 — remaining binding (LRRK2 G2019S; binding; 1 µM): 100%
C[C@@H](c1ccc(-n2cnc3c(N)ncnc32)cc1)N1CCc2nn(C)c(Cc3ccccc3)c2C1=O — remaining binding (LRRK2 G2019S; binding; competition with immobilised ligand; 0.1 µM): 92%
CN(CCCC(F)(F)F)c1nccc(-c2cnn3ncccc23)n1 — remaining binding (LRRK2; binding; 1 µM): 100%
Nc1ncc2c(n1)-c1c([nH]c3ccc(C#CC4CC4)cc13)CCCC2 — remaining binding (LRRK2; binding; competition with immobilised ligand; 1 µM): 83%
C=CC(=O)N1CCC(C(=O)NCC(=O)N2CCN(c3nc(-c4cnc(N)nc4C(F)F)nc(N4CCOCC4)n3)CC2)CC1 — remaining binding (LRRK2 G2019S; binding; competition with immobilised ligand; 1 µM): 79%
COc1cnc(Nc2cccc(S(N)(=O)=O)c2)nc1N1CCN(c2ccccc2)CC1 — remaining binding (LRRK2 G2019S; binding; competition with immobilised ligand; 1 µM): 95%
c1cncc(-c2cccc(Nc3nccc(NC4CCCCC4)n3)c2)c1 — remaining binding (LRRK2; binding; competition with immobilised ligand; 10 µM): 49%
O=C(NCCCN1CCOCC1)c1ccc(Nc2ncc(Cl)c(-c3ccc(Cl)s3)n2)cc1 — remaining binding (LRRK2; binding; competition with immobilised ligand; 1 µM): 24%
CCC(=N\O)/C(C)=C/c1ccc(F)cc1 — remaining binding (LRRK2; cell-free assay; competition with immobilised ligand; 1 µM): 90%
C[C@@H]1CCN(c2nccc(-c3cnn4ncccc34)n2)C1 — remaining binding (LRRK2 G2019S; binding; 1 µM): 63%
FC(F)(F)Oc1cccc(-c2cnc3ccc(-c4ccncc4)nn23)c1 — remaining binding (LRRK2; cell-free assay; competition with immobilised ligand; 5 µM): 52%
CN1CCN(c2ccc(Nc3nccc(-c4ccccc4)n3)cc2C(F)(F)F)CC1 — remaining binding (LRRK2 G2019S; binding; 10 µM): 100%
Cc1cc(-n2nc(Cc3cc(F)cc(C(F)(F)F)c3)nc2C)ccc1C(N)=O — remaining binding (LRRK2 G2019S; cell-free assay; competition with immobilised ligand; 1 µM): 100%
O=C(NCCCN1CCOCC1)c1ccc(Nc2nccc(-c3cc4ccccc4s3)n2)cc1 — remaining binding (LRRK2 G2019S; binding; competition with immobilised ligand; 1 µM): 69%
C[C@@H]1CN(c2cc(-c3nn(C)c4ccc(OC5(C)CC5)cc34)ncn2)C[C@H](C)O1 — remaining binding (LRRK2; binding; competition with immobilised ligand; 1 µM): 22%
CNC(=O)[C@@H]1CC[C@@H](n2c(-c3ccc4cnccc4c3)nc3ccc(C(=O)NCc4cccc(C(N)=O)c4)cc32)C1 — remaining binding (LRRK2; binding; competition with immobilised ligand; 1 µM): 100%
O=C(NCC1CCOCC1)c1n[nH]cc1NC(=O)c1c(F)cccc1F — remaining binding (LRRK2 G2019S; binding; competition with immobilised ligand; 1 µM): 89%
COc1ccnn2ncc(-c3ccnc(N(C)C)n3)c12 — remaining binding (LRRK2 G2019S; binding; 1 µM): 100%
O=C(c1ccc(Nc2ncc(Cl)c(-c3cc4ccccc4s3)n2)cc1)N1CCC(N2CCCC2)CC1 — remaining binding (LRRK2; binding; competition with immobilised ligand; 1 µM): 12%
CC(=O)N1CCC(c2ccc(C(=O)NC(=N)N)cc2C(F)(F)F)CC1 — remaining binding (LRRK2 G2019S; cell-free assay; competition with immobilised ligand; 1 µM): 100%
O=C(c1ccc(Nc2ncc(Cl)c(-c3ccc(Cl)s3)n2)cc1)N1CCC(N2CCCC2)CC1 — remaining binding (LRRK2; binding; competition with immobilised ligand; 1 µM): 3.3%
COc1cnc(Nc2cccc(S(N)(=O)=O)c2)nc1N1CCN(c2ccccc2)C(=O)C1 — remaining binding (LRRK2 G2019S; binding; competition with immobilised ligand; 1 µM): 100%
CN(C)c1nccc(-c2cnc3ncccn23)n1 — remaining binding (LRRK2; binding; 1 µM): 61%
O=C(Nc1c[nH]nc1C(=O)NC1CCNCC1)c1cc(F)cc(F)c1 — remaining binding (LRRK2; binding; competition with immobilised ligand; 1 µM): 92%
CN([C@@H]1CCc2c(CC(=O)O)c3cc(S(C)(=O)=O)ccc3n2C1)S(=O)(=O)c1ccc(F)cc1 — remaining binding (LRRK2 G2019S; cell-free assay; competition with immobilised ligand; 1 µM): 100%
CN(C)c1nccc(-c2cnn3ncccc23)n1 — remaining binding (LRRK2 G2019S; binding; 1 µM): 69%
